Experimental findings from ChEMBL document CHEMBL1154034, “Piperazinyl-glutamate-pyridines as potent orally bioavailable P2Y12 antagonists for inhibition of platelet aggregation” (Bioorg Med Chem Lett, 2009) are described below.

Each structure is given as a SMILES string.

Series [1] deals with T1, P2Y purinoceptor 12 (Homo sapiens, UniProt Q9H244). As to the kind of experiment: Binding affinity to human recombinant P2Y12 receptor expressed in CHO cells. The series is classed as cell-based.
The nature of series [2]: Clearance in Sprague-Dawley rat at 2 mg/kg, iv and 5 mg/kg, po. Type of series: ADME, organism-based. Conditions: in vivo. Put shortly: (§1)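 Male Sprague–Dawley rats, n = 2–4. Dosed by iv infusion at 2 mg/kg and orally at 5 mg/kg.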
Series [3] in a line: Volume of distribution at steady state in Sprague-Dawley rat at 2 mg/kg, iv and 5 mg/kg, po. The series is classed as ADME, organism-based. As to conditions: in vivo, read-out: Vdss. In a few lines: as §1
Series [4] can be described thus: Effective half life in Sprague-Dawley rat at 2 mg/kg, iv and 5 mg/kg, po. Type of series: ADME, organism-based. Conditions: in vivo. Put shortly:
as §1

The next series in a line: in vivo. As to conditions: Sprague-Dawley, rat, po, 5 mg/kg.
The nature of series [5]: Solubility of the compound. Type of series: physicochemical.
For series [6], the target named is T1, P2Y purinoceptor 12. As to the kind of experiment: Antagonist activity at human P2Y12 receptor assessed as inhibition of ADP-induced platelet-rich plasma aggregation by turbidimetric method. The series is classed as functional, cell-free.
A short description of series [7]: Drug concentration in rat bile at 2 mg/kg, iv after 4 hrs. Type of series: ADME, organism-based. On the set-up: dose 2 mg/kg, route intravenous. As to conditions: read-out: Drug uptake. In a few lines:
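Rats dosed at 2 mg/kg iv; bile collected over 4 h and the fraction of dose recovered determined.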

For a further series, the system named is Rattus norvegicus. As to the kind of experiment: Antithrombotic activity in po dosed rat arterial thrombosis model assessed as inhibition of ferric chloride-induced thrombus formation. Type of series: functional, organism-based.
In series [8] the test system is Salmonella enterica subsp. enterica. Kind of series: Toxicity in Salmonella Typhimurium by Ames test. The series is classed as organism-based. As to conditions: salmonella enterica subsp. enterica serovar typhimurium.

T1 sequence (Q9H244 whole entry, the tested form may be a part): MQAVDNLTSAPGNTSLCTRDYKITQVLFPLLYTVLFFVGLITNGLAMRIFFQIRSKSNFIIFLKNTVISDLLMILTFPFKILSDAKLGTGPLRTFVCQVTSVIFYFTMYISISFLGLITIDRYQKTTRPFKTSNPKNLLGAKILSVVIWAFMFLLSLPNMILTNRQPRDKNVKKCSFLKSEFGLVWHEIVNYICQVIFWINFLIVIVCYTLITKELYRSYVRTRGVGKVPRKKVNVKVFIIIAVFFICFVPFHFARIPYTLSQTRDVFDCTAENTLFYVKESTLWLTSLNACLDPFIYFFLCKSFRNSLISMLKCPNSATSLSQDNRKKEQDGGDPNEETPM

Turning to `CCCCCCOC(=O)N1CCN(C(=O)[C@H](CCC(=O)O)NC(=O)c2cccc(-c3ccccc3)n2)CC1`, the Ki at P2Y purinoceptor 12 [1] stood at 43 nM. In [2], the clearance amounted to 29 mL/min/kg. The Vd in series [3] turned out to be 1.7 L/kg. In series [4], this compound showed a half-life of 42 min. In the series “in vivo”, the bioavailability is above 95%.
The corresponding values for `CCCCCOC(=O)N1CCN(C(=O)[C@H](CCC(=O)O)NC(=O)c2cccc(-c3ccccc3)n2)CC1` are 11 nM, 89 mL/min/kg, 10.3 L/kg, 78 min and 70%.
Take `CCCCCOC(=O)N1CCN(C(=O)[C@H](CCC(=O)O)NC(=O)c2cc(OC3CCNCC3)cc(-c3ccccc3)n2)CC1`: at P2Y purinoceptor 12 [1], the Ki came out at 3.8 nM. This compound gave a clearance in series [2] of 133 mL/min/kg. For the same compound, in series [3], the Vd came to 3.1 L/kg. The half-life in series [4] is 18 min. Besides, the bioavailability in “in vivo” amounted to 1%.
For the compound `CCCCCOC(=O)N1CCN(C(=O)[C@H](CCC(=O)O)NC(=O)c2cc(N3CCC(COC)CC3)cc(-c3ccccc3)n2)CC1`, the solubility entry in series [5] is on record as “Soluble”. The Kb came to 8.5 nM at P2Y purinoceptor 12 [1] and 300 nM on P2Y purinoceptor 12 [6]. The Ki on P2Y purinoceptor 12 [1] turned out to be 15 nM. In series [2], this compound returned a clearance of 3 mL/min/kg. Also, the Vd in [3] is 0.3 L/kg. In series [4], the half-life was 42 min. For the same compound, the dose excreted at 4 h in series [7] was 70%. The Activity entry in the series with Rattus norvegicus was “Dose-dependent effect”; in series [8], “Non-toxic”.
As to `CCCCCOC(=O)N1CCN(C(=O)[C@H](CCC(=O)O)NC(=O)c2cc(N3CCC(CN)CC3)cc(-c3ccccc3)n2)CC1`, the Ki at P2Y purinoceptor 12 [1] was 7 nM. The compound also registered a clearance in series [2] of 70 mL/min/kg. For the same compound, the Vd in series [3] was 2.6 L/kg. In [4], this compound showed a half-life of 24 min. The bioavailability in the series “in vivo” amounted to 0%.
Take `CCCCCOC(=O)N1CCN(C(=O)[C@H](CCC(=O)O)NC(=O)c2cc(N(C)CCS(C)(=O)=O)cc(-c3ccccc3)n2)CC1`: the Ki at P2Y purinoceptor 12 [1] amounted to 15 nM. Moreover, the clearance in series [2] came out at 69 mL/min/kg. Further, in series [3], the Vd stood at 1.3 L/kg. The compound further showed a half-life in series [4] of 12 min.
Consider `CCOC(=O)N1CCN(C(=O)[C@H](CCC(=O)O)NC(=O)c2cc(NCCN(C)C)cc(-c3ccccc3)n2)CC1`, for which the Ki on P2Y purinoceptor 12 [1] was found to be 270 nM.
On the same count and under the same terms, to `CCOC(=O)N1CCN(C(=O)[C@H](CCC(=O)O)NC(=O)c2cc(OCCO)cc(-c3ccccc3)n2)CC1` belongs 157 nM; to `CCOC(=O)N1CCN(C(=O)[C@H](CCC(=O)O)NC(=O)c2cc(NCc3ccccc3)cc(-c3ccccc3)n2)CC1`, 26 nM.
In the case of `CCCNc1cc(C(=O)N[C@@H](CCC(=O)O)C(=O)N2CCN(C(=O)OCC)CC2)nc(-c2ccccc2)c1`, the Ki at P2Y purinoceptor 12 [1] turned out to be 64 nM.
`CCCCOC(=O)N1CCN(C(=O)[C@H](CCC(=O)O)NC(=O)c2cc(OCCOC)cc(-c3ccccc3)n2)CC1`: the Ki at P2Y purinoceptor 12 [1] was 18 nM. The same compound displayed a clearance in series [2] of 49 mL/min/kg. Besides, in series [3], the Vd amounted to 1.5 L/kg. In [4], the half-life was 24 min. Also, the bioavailability in “in vivo” came to 77%.
Regarding `CCOC(=O)N1CCN(C(=O)[C@H](CCC(=O)O)NC(=O)c2cc(NCCOC)cc(-c3ccccc3)n2)CC1`, the Ki at P2Y purinoceptor 12 [1] is 99 nM.
On the same count and under the same terms, to `CCOC(=O)N1CCN(C(=O)[C@H](CCC(=O)O)NC(=O)c2cc(OCCCN)cc(-c3ccccc3)n2)CC1` belongs 214 nM; to `CCCCCCOC(=O)N1CCN(C(=O)[C@H](CCC(=O)O)NC(=O)c2cc(N3CCC(COC)CC3)cc(-c3ccccc3)n2)CC1`, 33 nM; to `CCOC(=O)N1CCN(C(=O)[C@H](CCC(=O)O)NC(=O)c2cc(N(CC)CC)cc(-c3ccccc3)n2)CC1`, 23 nM.
Same read-out and setting: to `CCCCCCOC(=O)N1CCN(C(=O)[C@H](CCC(=O)O)NC(=O)c2cc(N(C)CCS(C)(=O)=O)cc(-c3ccccc3)n2)CC1` belongs 36 nM.
